Measured values as given in PMC4357494 (Journal of molecular biology, 2014).
Where a SMILES comes first, the peptide text is derived from it.

Key:
DHL10 cells = assay: BH3 profiling, DHL10; type: cell-based; conditions: Bax- and Bak-deleted cell line
Summary of the method: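 Test peptides (N-acetylated, C-amidated) titrated onto permeabilized Su-DHL10 cells (RPMI 1640, 10% FBS), 2×10^4 cells/well, triplicate wells per concentration. JC-1 fluorescence gives membrane-potential loss, normalized as 1 – [(Dsample–DFCCP)/(DDMSO–DFCCP)] against FCCP and DMSO. EC50 from global fit with linked baselines; at least three biological replicates, 2-3 days of culture apart.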

[1] = test system: Mcl-1 2640 cells (Mcl-1 dependent); assay: BH3 profiling, Mcl-1 2640; type: cell-based, murine; conditions: 5 μM peptide
Summary of the method: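 Myc-driven murine leukemia line, Mcl-1 dependent, grown in RPMI 1640 with 10% FBS and […] 2-mercaptoethanol. Permeabilized cells at 2×10^4/well, triplicate wells, exposed to peptides including 5 μM. JC-1 read-out; depolarization expressed as percentage relative to FCCP (full) and DMSO (none). At least three biological replicates.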

[2] = test system: Bcl-2 3256 cells (Bcl-2 dependent)
Bcl-w (residues 1-164) = target: T1, Bcl-w (residues 1-164) (Homo sapiens, UniProt Q92843); assay: Fluorescence polarization competition binding assay, Bcl-w; conditions: FP competition with fluorescein 18-residue Bim-BH3
T1 sequence (Q92843 1-164): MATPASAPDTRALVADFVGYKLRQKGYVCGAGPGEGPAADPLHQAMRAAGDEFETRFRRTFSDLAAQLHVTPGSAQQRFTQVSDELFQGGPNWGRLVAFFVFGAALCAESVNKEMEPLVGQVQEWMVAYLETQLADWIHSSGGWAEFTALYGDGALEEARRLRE
Summary of the method: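 E. coli-expressed Bcl-w (residues 1-164), 50 nM final, competed against 10 nM N-terminal fluorescein 18-mer Bim-BH3. Unlabeled peptide serially diluted and premixed with tracer 15 min before protein. Buffer: 20 mM sodium phosphate, 50 mM NaCl, 1 mM EDTA, 0.001% Triton X, 5% DMSO, pH 7.8, 25 °C.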

[3] = target: primary human platelets (Bcl-xL dependent) (Homo sapiens, UniProt Q07817); conditions: primary human platelet samples
[4] = target: MDA-MB-231 cells (Bcl-xL dependent) (Homo sapiens, UniProt Q07817)
Bcl-2 (residues 1-217) = Bcl-2 (residues 1-217) (Homo sapiens, UniProt P10415); assay: Fluorescence polarization competition binding assay, Bcl-2; conditions: FP competition with fluorescein 18-residue Bim-BH3
Summary of the method: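 Human Bcl-2 (residues 1-217), expressed in E. coli. Buffer: 20 mM sodium phosphate, 50 mM NaCl, 1 mM EDTA, 0.001% Triton X, 5% DMSO, pH 7.8, 25 °C. Competition: test peptide serially diluted, 10 nM fluorescein Bim-BH3 added, 15 min at RT, then 50 nM Bcl-2 (final). Anisotropy read over 2-48 h, then curves fit. Direct: titrated protein, 10 nM probe, read 4-24 h.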

Mcl-1 (residues 172-327) = Mcl-1 (residues 172-327) (Homo sapiens, UniProt Q07820); assay: Fluorescence polarization binding assay, Mcl-1
Summary of the method: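 E. coli-expressed Mcl-1 (residues 172-327) in competition FP: 20 mM sodium phosphate, 50 mM NaCl, 1 mM EDTA, 0.001% Triton X, 5% DMSO, pH 7.8, 25 °C. Serially diluted unlabeled peptide plus 10 nM fluorescein tracer, 15 min, then protein. Tracer is 18-mer Bim-BH3 with 50 nM Mcl-1, or 23-mer Hrk-BH3 with 500 nM Mcl-1.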

Bcl-xL (residues 1-209) = Bcl-xL (residues 1-209) (Homo sapiens, UniProt Q07817); assay: Fluorescence polarization competition binding assay, Bcl-xL; conditions: FP competition with 23-mer fluorescently labeled Bim-BH3
Chain of Bcl-xL (residues 1-209) (Q07817 1-209): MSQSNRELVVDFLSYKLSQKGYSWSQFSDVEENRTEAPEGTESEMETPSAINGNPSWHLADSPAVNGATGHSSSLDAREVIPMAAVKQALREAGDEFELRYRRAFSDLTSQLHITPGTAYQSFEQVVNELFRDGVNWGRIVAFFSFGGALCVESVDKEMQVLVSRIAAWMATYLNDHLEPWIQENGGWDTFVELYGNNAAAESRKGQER

Chain of Mcl-1 (residues 172-327) (Q07820 172-327): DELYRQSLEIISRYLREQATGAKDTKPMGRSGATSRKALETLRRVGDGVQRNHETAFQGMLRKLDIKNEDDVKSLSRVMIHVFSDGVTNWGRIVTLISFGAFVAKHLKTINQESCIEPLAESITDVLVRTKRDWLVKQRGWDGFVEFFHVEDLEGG
Chain of Bcl-2 (residues 1-217) (P10415 1-217): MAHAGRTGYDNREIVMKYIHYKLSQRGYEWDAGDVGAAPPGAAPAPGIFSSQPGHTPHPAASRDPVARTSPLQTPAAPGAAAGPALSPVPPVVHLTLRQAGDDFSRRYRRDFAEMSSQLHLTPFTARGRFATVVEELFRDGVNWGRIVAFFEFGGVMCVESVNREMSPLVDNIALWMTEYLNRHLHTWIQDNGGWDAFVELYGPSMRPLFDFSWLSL
Chain of primary human platelets (Bcl-xL dependent) (Q07817 1-209): as the sequence (Q07817 1-209) above
Chain of MDA-MB-231 cells (Bcl-xL dependent) (Q07817 1-209): as above

Structure (SMILES): CC[C@H](C)[C@H](NC(=O)[C@H](CCC(=O)O)NC(=O)[C@@H]1CCCN1C(=O)[C@H](CCCNC(=N)N)NC(C)=O)C(=O)N[C@@H](Cc1c[nH]c2ccccc12)C(=O)N[C@@H](Cc1ccc(O)cc1)C(=O)N[C@@H](C)C(=O)N[C@@H](CCC(N)=O)C(=O)N[C@@H](CCC(=O)O)C(=O)N[C@@H](CC(C)C)C(=O)N[C@@H](CCCCN)C(=O)N[C@@H](CCCNC(=N)N)C(=O)N[C@@H](Cc1ccccc1)C(=O)NCC(=O)N[C@@H](CC(=O)O)C(=O)N[C@@H](CCC(=O)O)C(=O)N[C@@H](Cc1ccccc1)C(=O)N[C@@H](CC(N)=O)C(=O)N[C@@H](C)C(=O)N[C@@H](Cc1ccc(O)cc1)C(=O)N[C@@H](Cc1ccc(O)cc1)C(=O)N[C@@H](C)C(=O)N[C@@H](CCCNC(=N)N)C(N)=O [XXA1_G2gE] (Ac-RPEIWYAQELKRFGDEFNAYYAR-NH2)
- non-specific pore forming activities (DHL10 cells): None
- depolarization in the Mcl-1 dependent line (in words) [1]: low amount of depolarization
- EC50 [2]: 141 ± 50 nM
- binding to Bcl-w (in words) (Bcl-w (residues 1-164)): bound tighter than XXA1
- depolarization of platelets (in words) [3]: potent depolarization
- potency relative to Bad [4]: ~ 7 fold
- binding to Bcl-2 (in words) (Bcl-2 (residues 1-217)): bound tighter than XXA1
- Ki (Mcl-1 (residues 172-327)): ~31 nM
- competition with fluorescently labeled Bim-BH3 for binding to Mcl-1 (in words) (Mcl-1 (residues 172-327); FP competition): Neither XXA1 nor XXA1_G2gE could compete
- binding to Bcl-xL relative to XXA1 (in words) (Bcl-xL (residues 1-209)): bound more tightly than XXA1
